Measurements as given in ChEMBL document CHEMBL1629477, “Efficient synthesis of 6-(hetero)arylthieno[3,2-b]pyridines by Suzuki-Miyaura coupling. Evaluation of growth inhibition on human tumor cell lines, SARs and effects on the cell cycle” (2010).

Columns and labels:
Assay type in all cases: functional
[1] = test system: MCF7; assay: Growth inhibition of human MCF7 cells after 48 hrs by sulforhodamine B assay; conditions: MCF7, 48 h
In short: (§1)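 Cells kept adherent in RPMI-1640 with 5% heat-inactivated FBS, 2 mM glutamine and penicillin/streptomycin at 37 °C, 5% CO₂. Seeded at 1.5 × 10⁵ cells/mL (MCF-7) or 0.75 × 10⁵ cells/mL (A375-C5, NCI-H460), then grown 24 h. Exposed 48 h to five serial dilutions from up to 150 µM, DMSO ≤0.25%. SRB stain, absorbance 492 nm. GI₅₀ is 50% net growth inhibition; three experiments in duplicate; doxorubicin positive control.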

[2] = test system: A-375; assay: Growth inhibition of human A375 cells after 48 hrs by sulforhodamine B assay; conditions: A-375, 48 h; in short: as §1
[3] = test system: NCI-H460; assay: Growth inhibition of human NCI-H460 cells after 48 hrs by sulforhodamine B assay; conditions: NCI-H460, 48 h; in short: as §1
[4] = test system: NCI-H460; assay: Cell cycle arrest in human NCI-H460 cells assessed as accumulation at G1 phase after 48 hrs by flow cytometry
In short: (§2)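 NCI-H460 cells plated at 0.75 × 10⁵ cells/mL, then exposed 48 h to GI₅₀ or 2 × GI₅₀ concentrations (from the SRB assay). Controls were medium only (blank) and DMSO solvent. Cells were harvested, fixed in 70% ethanol and resuspended in PBS. G1/G0, S and G2/M fractions were read by flow cytometry. Three independent experiments in duplicate, mean ± SD.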

[5] = test system: NCI-H460; assay: Cell cycle arrest in human NCI-H460 cells assessed as accumulation at G2/M phase after 48 hrs by flow cytometry; in short: as §2

SMILES	GI50 [1]	GI50 [2]	GI50 [3]	Activity [4]	Activity [5]
COC(=O)c1sc2cc(-c3ccc4ccccc4c3)cnc2c1N	50.9 µM	95.6 µM	43.5 µM		
COC(=O)c1sc2cc(-c3cccs3)cnc2c1N	26.9 µM	> 150 µM	18 µM		
COC(=O)c1sc2cc(-c3ccc(OC)cc3)cnc2c1N	> 150 µM	> 150 µM	> 150 µM		
COC(=O)c1sc2cc(-c3cccc(N)c3)cnc2c1N	> 150 µM	> 150 µM	> 150 µM		
COC(=O)c1sc2cc(-c3ccc(-c4cccs4)s3)cnc2c1N	1 µM	> 75 µM	0.7 µM	15%	
COC(=O)c1sc2cc(-c3ccc(C#N)cc3)cnc2c1N	> 75 µM	> 75 µM	> 75 µM		
COC(=O)c1sc2cc(-c3cnc4ccccc4c3)cnc2c1N	9.8 µM	9.1 µM	9.5 µM		
COC(=O)c1sc2cc(-c3ccoc3)cnc2c1N	> 120 µM	> 120 µM	> 120 µM		
COC(=O)c1sc2cc(-c3ccc(C(F)(F)F)cc3)cnc2c1N	> 150 µM	> 150 µM	> 150 µM		
COC(=O)c1sc2cc(-c3cncc4ccccc34)cnc2c1N	10.7 µM	10.1 µM	7.7 µM		
COC(=O)c1sc2cc(-c3cccnc3)cnc2c1N	> 112 µM	> 112 µM	> 112 µM		
COC(=O)c1sc2cc(-c3ccc(OC)nc3)cnc2c1N	> 37.5 µM	> 37.5 µM	> 37.5 µM		
COC(=O)c1sc2cc(-c3ccc(N)cc3)cnc2c1N	108 µM	80.8 µM	37.1 µM		
COC(=O)c1sc2cc(-c3ccc4c(ccn4C)c3)cnc2c1N	23 µM	21.2 µM	20.3 µM		
COC(=O)c1sc2cc(-c3ccsc3)cnc2c1N	12.7 µM	12.1 µM	12.4 µM		
COC(=O)c1sc2cc(-c3cc(OC)cc(OC)c3)cnc2c1N	56.6 µM	82 µM	31.8 µM		
COC(=O)c1sc2cc(-c3cnn(C)c3)cnc2c1N	> 150 µM	> 150 µM	> 150 µM		
COC(=O)c1sc2cc(-c3ccc4ncccc4c3)cnc2c1N	> 150 µM	> 150 µM	> 150 µM		
COC(=O)c1sc2cc(-c3cnc(OC)nc3OC)cnc2c1N	> 75 µM	> 75 µM	> 75 µM		
COC(=O)c1sc2cc(-c3ccc(C(C)=O)cc3)cnc2c1N	> 150 µM	> 150 µM	> 150 µM		
COC(=O)c1sc2cc(-c3ccccc3N)cnc2c1N	4.2 µM	2.5 µM	3.8 µM		12%
